Screening results (PubChem BioAssay)
UHRF1 MBD2 ctr: UHRF1 methylated DNA binding inhibitors, primary screen, counter-screen for MBD2 inhibitor project, biochemical, TR-FRET, human UHRF1, single concentration. E3 ubiquitin-protein ligase UHRF1 (Homo sapiens), Q96T88. UHRF1 binding to methylated oligo. AID 687016, 2013. hit rate 0.75% among 370,000. inhibition, % at 4.4 µM; in the data active = inhibition above about 21%;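 also: UHRF1 SRA domain binding a hemimethylated CpG hairpin DNA probe; 0% = median of test compound wells and 100% = reference inhibitor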
LEDGF integ inh: blockers of LEDGF/p75-dependent integrase strand transfer – biochemical, TR-FRET, high throughput, primary screen; HIV-1 integrase (with human LEDGF/p75); TR-FRET IN-LEDGF/p75 DNA integration, Eu/Cy5; inhibition, % at 3.7 µM; hit rate 0.64% among 370,000;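 active = inhibition above the screen-wide mean plus 3 SD, cut at about 13% in these data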;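 also: signal is the Cy5 over europium emission ratio at 671 and 618 nm; 0% = plate median of compound wells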
TDP2 inh: human TDP2 enzyme inhibitors, primary screen, biochemical, epi absorbance, recombinant enzyme | T5PNP hydrolysis, p-nitrophenol absorbance 415 nm | inhibition, % at 12.8 µM | hit rate 0.34% among 370,000;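 active = inhibition above the mean of all tested compounds plus 3 SD, set per campaign, cut at about 25% in these data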;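 also: 0% = DMSO with enzyme and 100% = buffer with substrate but no TDP2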
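Test system: Human TDP2 enzyme | Reagent: 5 mM T5PNP | Compound dosing: 12.8 µM single point, 1% DMSO | Incubation: Enzyme reaction with compound for 2 h at 37 °C | Technique: p-Nitrophenol epi absorbance | Read-out: % inhibition relative to enzyme-containing and enzyme-free wells | Benchmarks: High control without enzyme, low control DMSO plus TDP2 | Replicates: Singlicate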
MBD2 DNA inh: inhibitors of MBD2 binding to methylated DNA, primary screen, biochemical, TR-FRET, DNA-binding domain, human; Methyl-CpG-binding domain protein 2 (Homo sapiens), Q9UBB5; MBD2 binding to methylated oligonucleotide; inhibition, % at 4.4 µM; hit rate 0.31% among 370,000; in the data active = inhibition above about 13%
Target sequence (Q9UBB5 whole entry, looked up, the tested form may be a part): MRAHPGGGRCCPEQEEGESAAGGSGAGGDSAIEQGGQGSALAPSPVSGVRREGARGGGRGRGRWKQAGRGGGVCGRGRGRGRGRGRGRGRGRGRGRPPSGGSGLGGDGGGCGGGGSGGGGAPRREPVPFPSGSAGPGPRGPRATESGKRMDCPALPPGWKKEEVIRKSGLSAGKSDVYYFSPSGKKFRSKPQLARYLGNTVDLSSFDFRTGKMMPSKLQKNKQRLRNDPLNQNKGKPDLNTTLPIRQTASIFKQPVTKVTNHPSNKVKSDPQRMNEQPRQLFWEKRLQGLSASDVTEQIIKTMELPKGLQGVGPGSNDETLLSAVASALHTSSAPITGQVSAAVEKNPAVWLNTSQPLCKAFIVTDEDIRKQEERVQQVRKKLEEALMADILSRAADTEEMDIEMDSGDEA
An asterisk follows results filed as active. Most compounds without a hit are left out; they make up all but 1.6% or so of the library.

SMILES | UHRF1 MBD2 ctr | LEDGF integ inh | TDP2 inh | MBD2 DNA inh
CC1CCN(Cc2nnnn2CCCC(=O)NC(c2ccccn2)C(F)(F)F)CC1 (stereo not drawn) | -2 | 28* | 9 | -6
O=C(NCC(c1cccs1)N1CCOCC1)c1ccc([N+](=O)[O-])cc1 (stereo not drawn) | 25* | -1 | -3 | 1
Cc1[nH]nc2c1C(c1ccc(F)cc1)N(c1ccccc1)C2=O (stereo not drawn) | 0 | 1 | -6 | 3
CCN(CC)c1ccc(N=Cc2ccccc2[N+](=O)[O-])cc1 | -4 | 15* | 10 | -9
Cc1ccc(Nc2nc(=O)c3cc([N+](=O)[O-])ccc3s2)cc1 | 8 | 7 | 2 | -3
CC(=O)N(c1ccccc1)c1nc(/C=C/C(=O)Nc2c(C)cc(C)cc2C)cs1 | 99* | -2 | -4 | -2
C#CC[N+]1(CC#Cc2ccccc2)CCCCC1 | 38* | 1 | -9 | 3
CCCCn1c(NC(=O)c2ccco2)c(S(=O)(=O)c2ccc(C)cc2)c2nc3ccccc3nc21 | -5 | 10 | 21 | -13
CC(=O)Nc1ccc(NC(=O)C(C)OC(=O)CNS(=O)(=O)c2cccc(Cl)c2)cc1 (stereo not drawn) | 52* | -4 | 3 | 0
Cc1nn(-c2cccc(Cl)c2)c2nc(C(F)(F)F)[nH]c(=O)c12 | 0 | 2 | 5 | -1
CCOCCCNC(=S)N1CCC(NC(=O)c2ccco2)CC1 | 5 | 3 | -20 | 2
Cc1cc(N2CCCC2)nc2ccc(NC(=S)NCCCN3CCC(C)CC3)cc12 | 22* | 0 | 0 | 8
CCCCCN1CCCCC(NC(=O)c2cc(OC)c(OC)c(OC)c2)C1=O (stereo not drawn) | -1 | 0 | -3 | 3
C/C=C/C=C/C(=O)c1cc(C)c(OC(=O)CNC(=O)OC(C)(C)C)c(C)c1O | -1 | 3 | 4 | -6
CCOc1ccc(S(=O)(=O)NCc2ccncc2)cc1NC(=O)c1ccccc1 | -2 | 0 | 16 | 4
O=C(CCn1nnc2ccccc21)N1CCN(c2ccccc2F)CC1 | 2 | -3 | 8 | 4
Cc1nnc(-n2cnc3ccccc32)c2ccccc12 | 21* | 3 | -2 | 11
Cc1ccc2cccc(OC(=O)/C=C\c3ccccc3)c2n1 | 27* | 3 | 3 | 6
O=c1[nH]c2ccccc2cc1CN(Cc1ccco1)S(=O)(=O)c1ccc(F)cc1 | 23* | -6 | -9 | 10
COC(=O)COc1ccc(C(c2c(C)[nH][nH]c2=O)c2c(C)[nH][nH]c2=O)cc1 | -6 | -4 | 13 | 1
O=C(CCc1ccc(S(=O)(=O)N2CCOCC2)cc1)N/N=C/c1ccc(F)cc1F | 1 | 4 | -14 | 2
COc1cccc(CN2CCC(C(=O)Nc3ccc(-c4cccc(C)c4)cc3)CC2)c1O | 71* | 3 | -4 | 9
Cc1cc(=O)n2[nH]c(-c3ccc(F)cc3)cc2n1 | -3 | 1 | 1 | 2
CCCC1CCC2(CCC(=O)N2CCO)CC1 (stereo not drawn) | 3 | 3 | -5 | -1
O=C(N[C@H](Cc1ccccc1)C(=O)NCCCN1CCCC1=O)[C@H]1O[C@@H](n2ccc(=O)[nH]c2=O)[C@H](O)[C@@H]1O | -1 | -1 | 2 | 0
SMILES | UHRF1 MBD2 ctr | LEDGF integ inh | TDP2 inh | MBD2 DNA inh
Cc1ccc(C(=O)C2CCN(CC(=O)N(C)C3CCCCC3)CC2)cc1 | 3 | 0 | 8 | 5
COc1ccc(S(=O)(=O)N2CCOCC2)cc1NC(=O)CN(C)Cc1c(F)cccc1Cl | 24* | 3 | -8 | 4
N=C1S/C(=C\c2ccc(-c3ccccc3C(=O)O)o2)C(=O)N1c1ccc2c(c1)OCO2 | 23* | -1 | -9 | 7
CCOC(=O)COc1cnc2ccccc2n1 | 22* | 2 | 3 | 7
CC(=O)c1ccc(-c2cnc3c(NC=O)cc(-c4ccc(S(C)(=O)=O)cc4)cn23)cc1 | -4 | 2 | -8 | -3
O=C(NCc1ccco1)C1CCCN(S(=O)(=O)c2ccccc2F)C1 (stereo not drawn) | -1 | -4 | 1 | 4
Cc1ccc(C)c(NC(=O)CN2C(=O)NC(C)(c3ccc4c(c3)OCCO4)C2=O)c1 (stereo not drawn) | 70* | -1 | -11 | -5
O=C1c2ccccc2-c2onc3ccc(N4CCCC4)c1c23 | 23* | -4 | 17 | 1
CCOC(=O)c1c(C)[nH]c(C(=O)N(C)CC(=O)Nc2ccc(OC)cc2)c1C | 21* | -5 | -4 | 0
C/C(=N\NC(=O)c1ccccc1)c1ccc(NC(=O)c2cccs2)cc1 | 1 | 0 | 2 | -1
Cc1ccn2c(Cc3ccccc3)c(-c3ccc(F)cc3)nc2c1 | 21* | -3 | 1 | 8
CCN(CC)C(=O)Oc1ccc2c(c1)O/C(=C\c1ccco1)C2=O | 5 | 2 | -6 | 4
Cc1cc(NC(=O)CSc2nnc(COc3ccccc3)n2Cc2ccco2)no1 | -2 | 0 | 1 | -1
COC(=O)c1ccccc1NC(=O)C(=O)NCc1ccncc1 | 42* | 2 | 2 | 1
COc1ccc(NC(=O)CSc2nc(C)cc(=O)[nH]2)cc1OC | 6 | 4 | 1 | 3
O=C1c2ccccc2NC2(CCCC2)N1O | 80* | -2 | 3 | 2
Cc1ccc(CSc2nnc(C)c(=O)n2N)cc1 | -1 | 1 | -16 | 2
Cc1cccc(Nc2ccc([N+](=O)[O-])cc2C(=O)O)c1 | 23* | 8 | -20 | 5
CCc1ccc2[nH]c3nc(N/N=C/c4cccc(O)c4)nnc3c2c1 | 43* | 2 | 17 | -7
O=C(O)CSc1nnc(NC(=O)c2ccc3c(c2)OCO3)s1 | 2 | -3 | -10 | 5
Cc1ccc(NC(=O)COc2ccc3oc4c(c3c2)CCCC4)nc1 | 26* | 2 | 0 | 6
CC(C)(Oc1ccc(Cl)cc1)C(=O)Nc1ncccn1 | 22* | 3 | 10 | 13
